Measured values from ChEMBL document CHEMBL1134629, “Synthesis and biological evaluation of s-triazine substituted polyamines as potential new anti-trypanosomal drugs” (J Med Chem, 2001).

How the values were obtained:
Rattus norvegicus = species on record: Rattus norvegicus; assay: Inhibitory activity against L-6 rat myoblast cells; type: functional, cell-based
Method in brief: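 Noninfected rat L-6 skeletal myoblasts seeded at 2000 cells/well in RPMI 1640 with 10% FBS and 2 mM L-glutamine; serial drug dilutions as in the T. cruzi assay, 37 °C, 5% CO2; MIC determined microscopically after 4 days.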

[1] = Inhibitory activity against Trypanosoma cruzi; type: functional
Method in brief: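 L-6 myoblasts (2000/well, RPMI 1640, 10% FBS, 2 mM L-glutamine) infected after 24 h with 5000 trypomastigotes of T. cruzi Tulahuen C2C4 carrying LacZ plus serial drug dilution; 4 days at 37 °C, 5% CO2. Intracellular amastigote growth read via CPRG/Nonidet colour at 540 nm after 2-4 h; IC50 from sigmoidal inhibition curve.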

[2] = tested on: Trypanosoma brucei rhodesiense; assay: Inhibitory activity against T.b. rhodesiense; type: functional, organism-based
Adenosine transporter 1 = target: T1, Adenosine transporter 1 (Trypanosoma brucei, UniProt Q9Y0I0); assay: Ability to inhibit adenosine uptake by the P2 transporter in Trypanosoma brucei
T1 sequence (Q9Y0I0 whole entry): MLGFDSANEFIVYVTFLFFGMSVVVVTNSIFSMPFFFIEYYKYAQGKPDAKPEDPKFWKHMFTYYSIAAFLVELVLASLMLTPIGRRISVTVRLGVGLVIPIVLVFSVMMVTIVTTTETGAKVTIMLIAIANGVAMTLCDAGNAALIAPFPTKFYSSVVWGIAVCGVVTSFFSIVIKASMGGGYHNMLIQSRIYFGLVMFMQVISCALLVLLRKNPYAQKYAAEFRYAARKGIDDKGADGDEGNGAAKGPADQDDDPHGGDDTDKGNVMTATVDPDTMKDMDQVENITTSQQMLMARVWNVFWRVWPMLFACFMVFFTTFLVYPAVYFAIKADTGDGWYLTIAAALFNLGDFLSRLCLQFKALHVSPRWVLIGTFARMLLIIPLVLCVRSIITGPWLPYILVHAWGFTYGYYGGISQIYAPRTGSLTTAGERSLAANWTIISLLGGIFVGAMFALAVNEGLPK
Method in brief: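 T. b. brucei 427 cells (100 µL at 2 × 10⁸/mL) added to buffer with radiolabeled adenosine, 1 mM inosine to block P1 uptake, and varying inhibitor concentrations; 10 s at room temperature, then spun through 1-bromododecane oil, pellet radioactivity counted by scintillation. Apparent Ki from competitive inhibition equation; duplicate experiments.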

[3] = tested on: Trypanosoma brucei brucei; assay: Inhibitory activity against Trypanosoma brucei; type: functional, organism-based

Compound	IC50 (Rattus norvegicus)	IC50 [1]	IC50 [2]	Ki (Adenosine transporter 1)	IC50 [3]
CCCCCCCCCCCCCCCCCCNc1nc(NC)nc(NC)n1	48.2 µM	12 µM	14 µM	–	–
Nc1nc(N)nc(NCCCCCCCCCCCCNc2nc(N)nc(N)n2)n1	239 µM	6 µM	13 µM	–	–
CN(C)c1nc(N)nc(CN(CCCNCCCCCCCCCNCCCN(Cc2nc(N)nc(N(C)C)n2)Cc2nc(N)nc(N(C)C)n2)Cc2nc(N)nc(N(C)C)n2)n1	177 µM	54.8 µM	0.265 µM	17 µM	3 µM
Nc1nc(N)nc(NCCCNC2CCC(NCCCNc3nc(N)nc(N)n3)CC2)n1 (centres undefined)	338 µM	> 152 µM	> 152 µM	125 µM	> 100 µM
CNc1nc(NC)nc(NCCCNCCCCCCCCCCCCNCCCN)n1	57.7 µM	31 µM	0.58 µM	25 µM	20 µM
CN(C)c1nc(N)nc(NCCCNCCCCCCCCCNCCCNc2nc(N)nc(N(C)C)n2)n1	274 µM	> 123 µM	9.6 µM	10 µM	40 µM
CN(C)c1nc(N)nc(NCCCNCCCCCCCCCCCCNCCCN)n1	39.9 µM	32 µM	0.94 µM	1 µM	20 µM
CN(C)c1nc(N)nc(CN(CCCNCCCCCCCCCCCCNCCCN(Cc2nc(N)nc(N(C)C)n2)Cc2nc(N)nc(N(C)C)n2)Cc2nc(N)nc(N(C)C)n2)n1	105 µM	> 77 µM	0.44 µM	4.6 µM	2 µM
CNc1nc(N)nc(NCCCNCCCCCCCCCNCCCNc2nc(N)nc(NC)n2)n1	285 µM	> 135 µM	16 µM	0.75 µM	53 µM
CNc1nc(NC)nc(NCCCNCCCCCCCCCNCCCNc2nc(NC)nc(NC)n2)n1	289 µM	> 130 µM	17 µM	14 µM	4 µM
CNc1nc(NC)nc(NCCCNCCCCCCCCCCCCNCCCNc2nc(NC)nc(NC)n2)n1	143 µM	18 µM	2.3 µM	3.2 µM	17 µM
CNc1nc(N)nc(NCCCNCCCCCCCCCCCCNCCCN)n1	127 µM	> 154 µM	1.1 µM	0.41 µM	> 200 µM
CNc1nc(N)nc(NCCCNCCCCCCCCCCCCNCCCNc2nc(N)nc(NC)n2)n1	–	116 µM	9.8 µM	0.135 µM	2 µM
Nc1nc(N)nc(NCCCNCCCCNCCCNc2nc(N)nc(N)n2)n1	353 µM	> 160 µM	160 µM	72 µM	> 100 µM
Nc1nc(N)nc(NCCCNCCCCCCCCCNCCCNc2nc(N)nc(N)n2)n1	–	> 140 µM	128 µM	19 µM	> 100 µM
Nc1nc(N)nc(CN(CCCNCCCCCCCCCNCCCN(Cc2nc(N)nc(N)n2)Cc2nc(N)nc(N)n2)Cc2nc(N)nc(N)n2)n1	220 µM	> 88 µM	4.02 µM	82 µM	32 µM
CN(C)c1nc(NCCCNCCCCCCCCCNCCCNc2nc(N(C)C)nc(N(C)C)n2)nc(N(C)C)n1	37.7 µM	16 µM	1.2 µM	29 µM	32 µM
CN(C)c1nc(NCCCNCCCCCCCCCCCCNCCCNc2nc(N(C)C)nc(N(C)C)n2)nc(N(C)C)n1	6.8 µM	0.8 µM	0.81 µM	2.5 µM	1.7 µM
CNc1nc(CN(CCCNCCCCCCCCCCCCNCCCN(Cc2nc(NC)nc(NC)n2)Cc2nc(NC)nc(NC)n2)Cc2nc(NC)nc(NC)n2)nc(NC)n1	76.6 µM	> 77 µM	0.18 µM	2.4 µM	2.9 µM
CN(C)c1nc(N)nc(NCCCNCCCCCCCCCCCCNCCCNc2nc(N)nc(N(C)C)n2)n1	50.9 µM	9.7 µM	3.5 µM	0.24 µM	> 100 µM
CN(C)c1nc(NCCCNCCCCCCCCCCCCNCCCN)nc(N(C)C)n1	14.2 µM	0.71 µM	1.3 µM	0.6 µM	14.7 µM
Nc1nc(N)nc(NCCCNC2CCCCC2NCCCNc2nc(N)nc(N)n2)n1 (centres undefined)	338 µM	> 152 µM	> 152 µM	55 µM	> 100 µM
Nc1nc(N)nc(NCCCNCCCCCCCCCCCCNCCCNc2nc(N)nc(N)n2)n1	295 µM	> 13 µM	16 µM	0.5 µM	> 100 µM
CNc1nc(CN(CCCNCCCCCCCCCNCCCN(Cc2nc(NC)nc(NC)n2)Cc2nc(NC)nc(NC)n2)Cc2nc(NC)nc(NC)n2)nc(NC)n1	177 µM	76.8 µM	0.265 µM	30 µM	0.1 µM
CC(CNCCCNc1nc(N)nc(N)n1)NCCCNc1nc(N)nc(N)n1 (centres undefined)	362 µM	> 163 µM	> 163 µM	163 µM	> 100 µM
CNc1nc(NC)nc(NCCCNCCCCCCCCCNCCCN)n1	135 µM	23 µM	0.94 µM	17 µM	84 µM
Nc1nc(N)nc(CN(CCCNCCCCCCCCCCCCNCCCN(Cc2nc(N)nc(N)n2)Cc2nc(N)nc(N)n2)Cc2nc(N)nc(N)n2)n1	188 µM	> 85 µM	0.57 µM	6.7 µM	21 µM
